ARNT TACC3 PPI: disruptors of ARNT/TACC3 protein interaction, primary screen, biochemical, AlphaScreen, single concentration. Transforming acidic coiled-coil-containing protein 3 (Homo sapiens), Q9Y6A5. AlphaScreen His-ARNT PAS-B/GST-TACC3 binding, luminescence; TACC3 fragment carries E629A point mutation. inhibition, % at 9.99 µM. hit rate 0.66% among 390,000;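 active = mean inhibition of replicates at least 50% and at least half of replicates each reaching 50%; inconclusive = half or more replicates reach 50% but mean below 50%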;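 also: 0% = complete ARNT plus TACC3 wells and 100% = ARNT alone without TACC3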
SR-BI DiI-HDL act: activators of SR-BI mediated DiI-HDL uptake, primary screen, ldlA[mSR-BI] CHO cells, DiI fluorescence; 3 h; 100 = double the neutral-control signal; activation, % at 12.5 µM; hit rate 0.096% among 320,000;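 active = mean replicate activation of at least 60% and every replicate at or above 60%; inconclusive = mean or all-replicate condition met, but not both; inactive = mean below 60% and not all replicates reaching 60%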;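 also: 0% = median plate neutral-control signal and 100% = twice that signal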
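Material: SR-BI-overexpressing, LDLR-lacking CHO cells | Dosing: Single compound concentration, delivered by pin transfer | Probe or stimulus: Labelled HDL, 10 µg/mL | Signal: Bottom-read cell fluorescence after medium removal, ex 550/em 595 nm | Schedule: 3 h, 37 °C | Evaluation: HDL uptake via cellular fluorescence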
NSD2 inh: NSD2 histone methyltransferase inhibitors, primary screen, biochemical, AlphaScreen, single concentration, set 2; Histone-lysine N-methyltransferase NSD2 (Homo sapiens), O96028; NSD2 peptide methylation, 120 min; inhibition, % at 12.5 µM; hit rate 0.54% among 310,000; in the data active = inhibition above about 50%
Target sequence (O96028 whole entry, looked up): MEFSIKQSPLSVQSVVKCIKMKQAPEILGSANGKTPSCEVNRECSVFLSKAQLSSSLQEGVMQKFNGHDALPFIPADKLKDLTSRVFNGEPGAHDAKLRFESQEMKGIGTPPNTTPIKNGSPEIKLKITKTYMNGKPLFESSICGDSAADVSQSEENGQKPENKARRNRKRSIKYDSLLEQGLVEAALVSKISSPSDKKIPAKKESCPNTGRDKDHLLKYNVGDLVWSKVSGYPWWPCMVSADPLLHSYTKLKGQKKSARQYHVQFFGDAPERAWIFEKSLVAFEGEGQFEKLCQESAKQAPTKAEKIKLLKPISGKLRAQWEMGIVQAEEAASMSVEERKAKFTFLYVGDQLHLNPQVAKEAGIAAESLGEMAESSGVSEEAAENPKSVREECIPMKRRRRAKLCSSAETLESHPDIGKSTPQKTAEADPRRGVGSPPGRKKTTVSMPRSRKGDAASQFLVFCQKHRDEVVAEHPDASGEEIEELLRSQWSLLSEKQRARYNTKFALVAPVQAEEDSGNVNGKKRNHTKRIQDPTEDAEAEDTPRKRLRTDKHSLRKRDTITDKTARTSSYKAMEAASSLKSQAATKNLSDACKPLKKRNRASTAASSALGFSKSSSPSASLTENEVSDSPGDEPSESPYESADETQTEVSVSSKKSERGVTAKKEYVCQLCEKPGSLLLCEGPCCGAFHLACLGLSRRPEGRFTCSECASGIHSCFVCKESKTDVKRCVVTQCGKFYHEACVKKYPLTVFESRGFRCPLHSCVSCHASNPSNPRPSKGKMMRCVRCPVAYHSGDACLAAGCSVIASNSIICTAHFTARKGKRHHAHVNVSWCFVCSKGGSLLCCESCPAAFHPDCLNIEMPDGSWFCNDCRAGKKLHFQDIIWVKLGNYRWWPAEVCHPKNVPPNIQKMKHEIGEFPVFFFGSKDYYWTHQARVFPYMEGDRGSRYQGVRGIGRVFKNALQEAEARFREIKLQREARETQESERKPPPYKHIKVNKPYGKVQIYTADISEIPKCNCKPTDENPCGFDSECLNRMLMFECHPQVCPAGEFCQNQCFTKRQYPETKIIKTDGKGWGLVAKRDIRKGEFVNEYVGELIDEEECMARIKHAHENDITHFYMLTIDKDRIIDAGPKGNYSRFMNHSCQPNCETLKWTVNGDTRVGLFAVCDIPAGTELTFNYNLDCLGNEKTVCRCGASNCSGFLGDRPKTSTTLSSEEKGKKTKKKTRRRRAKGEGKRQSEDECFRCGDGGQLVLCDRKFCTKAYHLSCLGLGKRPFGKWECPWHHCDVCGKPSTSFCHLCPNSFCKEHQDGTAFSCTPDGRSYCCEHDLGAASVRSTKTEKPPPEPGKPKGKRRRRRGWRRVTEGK
sPLA2-III inh: human group III sPLA2 inhibitors, primary screen, biochemical, QFRET, BODIPY PC-A2 liposome substrate. QFRET BODIPY PC-A2 liposome hydrolysis, fluorescence. inhibition, % at 12.2 µM. hit rate 0.56% among 370,000;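 active = inhibition above mean plus 3 SD of compounds lying within the high and low control bounds, cut at about 19% in these data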;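 also: 0% = median of test compound wells and 100% = no enzyme DMSO wells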
XiGFP reactiv: activators of inactive X chromosome reactivation, primary screen, imaging, XiGFP fibroblasts, GFP high-content imaging, set 2; hit rate 0.055% among 360,000; activation, % at 7.58 µM; XiGFP mouse fibroblasts, % GFP-positive cells imaging, 3 d; cells co-treated with 5-aza-dC sensitizer; scaled so ellipticine positive control = 100%;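 active = mean normalized replicate activation at least 10% and every replicate at or above 10%; inconclusive = only one of the two criteria met; inactive = mean below 10% and not all replicates reach 10%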;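 also: 0% = median of on-plate neutral control wells and 100% = ellipticine 6 µM median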
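System: SV40-immortalized XiGFP fibroblast cells, line 68-5-11 / Incubation: 3-day compound exposure, then 15 min fixation at room temperature / Compound: single concentration per compound, delivered by pin transfer / Buffer or medium: DMEM plus 5-aza-dC sensitizer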
SR-BI DiI inh: inhibitors of SR-BI mediated HDL lipid uptake, primary screen, ldlA[mSR-BI] cells, fluorescence, single point. Scavenger receptor class B member 1 (Mus musculus), Q61009. ldlA[mSR-BI] CHO cells, DiI-HDL uptake fluorescence, 3 h. inhibition, % at 12.5 µM. hit rate 0.96% among 320,000. AID 488896, 2010;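 active = mean replicate inhibition of at least 70% and a set share of replicates each scoring 70 or more; inconclusive = meets just one of the two criteria; inactive = fails both criteria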;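 also: 0% = median of neutral control wells and 100% = median of positive control wells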
DiI quencher: quenches DiI-HDL fluorescence, an SR-BI assay artifact. AC50, µM (highest dose often 35 µM), for the others: at the highest dose activity change, negative = quenching. AID 540326. shares compounds with SR-BI DiI inh. hit rate 20% among 470. cell-free DiI-HDL fluorescence quenching, 30 min;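 active = quenching, a falling signal, with AC50 below a set limit tied to the top valid dose, actives reach about 32 µM in these data; inconclusive = no clear call, values can overlap the other calls; inactive = rising signal, and the rest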
Starred values were filed as active, the others as inactive; ? = inconclusive; nt = not tested or not shown. Sampled rows, rich in hits. Any-hit rate of the full collection: about 2%.

SMILES	ARNT TACC3 PPI	SR-BI DiI-HDL act	NSD2 inh	sPLA2-III inh	XiGFP reactiv	SR-BI DiI inh	DiI quencher
COc1ccc2c(c1)OC[C@H]1[C@H]2N2C(=O)c3cc(Cl)ccc3NC(=O)[C@@]2(C)[C@H]1c1ccccc1	-13.6	-71.8	nt	nt	nt	71.8*	-6.4%
COCCN(Cc1cn(C)nc1-c1ccc(Oc2ccccc2)cc1)C(C)C	-5.5	-81.9	1.1	-6.3	0.1	81.9*	-3.7%
CNc1nc(-c2ccc3c(c2)CCN3C(=O)c2ccc(F)cc2)cs1	9.2	-39.9	1.1	6.8	0.2	39.9	-16.2%
N#CCCN(C(=O)COC(=O)CCc1c[nH]c2ccccc12)c1ccccc1	3.7	-0.7	4.3	-54.3	0.2	0.7	-9.5%
CC1Cc2ccccc2N1C(=O)Cn1nnc(-c2ccccc2NC(=O)C2CCC2)n1 (configuration not stated)	0.4	-78.6	-11.4	-6.6	nt	78.6*	15.0%
CCC(=O)N1CC[C@@H]2[C@H]1c1cc(-c3cccc(OC)c3)ccc1N(C)[C@H]2CO	-1.9	nt	nt	nt	0.0	nt	nt
O=C(Nc1cccc(-c2cn3c(n2)SCC3)c1)c1ccc2c(c1)OCO2	9.3	-59.8	-0.6	-5.3	0.1	59.8	nt
Cc1[nH]c2ccccc2c1C(=O)C(=O)N1CCN(c2ccccc2)CC1	-4.2	nt	2.1	-9.8	0.2	16.2	nt
CCC(=O)Nc1ccccc1-c1nnn(CC(=O)N2c3ccccc3CC2C)n1 (configuration not stated)	-1.6	-65.4	-1.4	10.4	nt	65.4	5.6%
CC(C)Nc1ncnc2c1ncn2[C@H]1CN(CCN2CCOCC2)C[C@@H](CO)O1	nt	nt	1.6	-1.2	0.1	nt	nt
CC(=O)Nc1cccc(NC(=O)c2ccc3c(c2)CCN3S(=O)(=O)c2ccccc2)c1	9.7	-72.0	-1.4	-7.5	0.0	?	0.2%
CCn1nc(C)c(CN2CCc3c([nH]c4ccccc34)C2c2ccc(F)c(OC)c2)c1C (configuration not stated)	nt	-81.6	-2.7	-18.9	0.4	81.6*	-10.6%
C[C@@H]1CCCCO[C@H](CN(C)C(=O)Nc2ccc(F)cc2)[C@H](C)CN([C@@H](C)CO)C(=O)c2cc(NC(=O)C3CCCCC3)ccc2O1	-7.1	nt	nt	nt	-1.2	nt	nt
Cc1cccc(N2CCN(C(=O)COc3ccc4c(C)cc(=O)oc4c3C)CC2)c1C	-3.5	-71.5	-3.0	-16.8	0.0	?	4.3%
COc1cc(OC)cc(C(=O)N[C@H](C(=O)Nc2nc(-c3ccc(F)c(F)c3)cs2)C(C)C)c1	3.0	-84.5	0.8	-4.0	0.0	84.5*	1.5%
CCOc1ccc(CCNC(=O)Cn2ncn3nc(-c4ccc(OC)cc4)cc3c2=O)cc1	0.4	-71.7	nt	5.0	0.2	71.7*	-1.6%
Cc1ccc(C)c(NC(=O)C(CC(=O)O)C2CCCO2)c1 (configuration not stated)	-5.8	-77.3	-1.1	-1.8	0.0	77.3*	-2.5%
O=S(=O)(Nc1cccc(F)c1)c1cccc2nsnc12	10.5	0.7	-0.7	3.3	0.1	-0.7	nt
Cc1cc2oc(=O)cc(-c3ccccc3)c2c(C)c1-c1ccc(C(F)(F)F)cc1	2.7	-74.1	nt	7.0	0.0	?	-4.1%
O=C(O)c1cc2ccccc2c2c1C(=O)c1ccccc1-2	nt	nt	-2.5	2.4	0.0	nt	nt
COc1ccc(-n2c(C)cc(/C=C/c3nc(O)c([N+](=O)[O-])c(=O)[nH]3)c2C)cc1	nt	2.7	32.5	-4.9	0.0	-2.7	nt
CC(C)[C@H]1Cn2nncc2Cn2c3ccccc3c(=O)n21	nt	nt	nt	8.8	nt	nt	nt
CC(=O)c1cccc(NC(=O)c2ccc3c(c2)CCN3S(=O)(=O)c2ccccc2)c1	9.3	-91.4	1.0	-16.5	0.1	91.4*	1.0%
COCC#Cc1cnc2c(c1)C(=O)N([C@@H](C)CO)C[C@@H](C)[C@@H](CN(C)C(C)=O)O2	22.2	nt	nt	nt	-0.7	nt	nt
CC(CN1CCCCC1)OC(=O)c1cc2ccccc2o1 (configuration not stated)	21.4	nt	8.3	2.0	nt	nt	nt
SMILES	ARNT TACC3 PPI	SR-BI DiI-HDL act	NSD2 inh	sPLA2-III inh	XiGFP reactiv	SR-BI DiI inh	DiI quencher
CCOC(=O)C1CCN(C(=O)Cn2cnc3sc(C)c(S(=O)(=O)N4CCC(C)CC4)c3c2=O)CC1	1.0	-71.0	-2.6	2.5	0.4	?	0.8%
Cc1csc(=O)n1CCC(=O)OCC(=O)Nc1ccc(S(N)(=O)=O)cc1	-6.1	18.7	12.7	6.5	-0.1	-18.7	nt
CN1C(=S)N2CCCN2C1c1ccccc1 (configuration not stated)	-1.9	26.4	1.1	3.5	0.0	-26.4	nt
O=C(Nc1ccccc1)c1ccc2c(c1)CCN2S(=O)(=O)c1ccccc1	-19.3	-75.9	-6.8	-1.6	0.3	75.9*	-1.4%
COc1ccc(NC(=O)N(C)C[C@H]2OCCCC[C@@H](C)Oc3ccc(NS(=O)(=O)c4ccc(C)cc4)cc3C(=O)N([C@@H](C)CO)C[C@@H]2C)cc1	7.4	nt	nt	nt	0.1	nt	nt
COc1ccccc1C(CC(=O)Nc1ccccc1C)c1ccc(OC(C)C)cc1 (configuration not stated)	0.2	-2.7	-0.2	-4.4	-0.1	?	1.1%
NC(=O)c1c(NC(=O)CN2CCCC2)sc2c1CCCC2	-7.5	-10.8	-0.9	8.9	nt	10.8	nt
CS(=O)(=O)N1CCc2cc(C(=O)Nc3cccc([N+](=O)[O-])c3)ccc21	-0.2	-68.2	1.9	14.5	0.0	68.2	-13.1%
CCCN(Cc1nnc(-c2cccs2)o1)C(=O)CN1C(=O)NC2(CCC(C)CC2)C1=O (configuration not stated)	8.6	-28.4	-4.5	2.0	-0.1	28.4	nt
COc1ccc(NC(=O)c2ccc3c(c2)CCN3S(=O)(=O)c2ccccc2)cc1	-4.8	-81.0	-0.7	-3.0	0.0	81.0*	-3.2%

From PubChem
